Rows were chosen to be rich in hits. Some 0.6% of all compounds tested hit in one or more screens of this group.
Efflux pump inh = inhibitors of Candida efflux pumps in yeast, primary screen, S. cerevisiae, Nile Red, multiplex. 330,000 tested, 0.44% active. AID 485275, 2010. S. cerevisiae Candida pump triplex. inhibition, % at 10 µM;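 active = plate passing quality check with inhibition over a set limit, or well fluorescence over plate mean plus 4 SD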;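 note: Nile Red retained in pooled yeast measured as flow cytometry median fluorescence; higher means more Nile Red kept so more efflux inhibition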
PolyA inh = polyadenylation inhibitors in yeast reporter cells, primary screen, luminescence, S. cerevisiae | S. cerevisiae SKY197-pL101 polyadenylation reporter, beta-gal luminescence; efflux-impaired pdr1/pdr3 knockout yeast; score 100 = 6 SD above DMSO | activity score, % at 12 µM | 300,000 tested, 0.02% active | AID 1875, 2009;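 active = lowest replicate activity score at least 50, where 100 means six control SD above control mean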;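 note: yeast exposed to compound for 9 h at 30 °C; higher score means more reporter readthrough which indicates perturbed polyadenylation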
GSK3A inh = blockers of GSK3A enzyme activity – biochemical, luminescence, cell-free homogeneous, HTS, primary screen; Glycogen synthase kinase-3 alpha (Homo sapiens), P49840; GSK-3 alpha kinase, ADP-Glo luminescence, 60 min; inhibition, % at 10 µM; 320,000 tested, 0.1% active;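 active = more than half of replicates show inhibition above 20%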;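 note: GST-tagged GSK-3 alpha with peptide substrate and 25 µM ATP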
STK33 kinase inh = inhibitors of purified STK33 kinase, primary screen, biochemical, ADP-Glo luminescence, homogeneous, cell-free; Serine/threonine-protein kinase 33 (Homo sapiens), Q9BYT3; MBP phosphorylation; inhibition, % at 10 µM; 320,000 tested, 0.073% active;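 active = inhibition at or above 25%, using the most active replicate where run in duplicate; inactive = inhibition below 25%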
Target sequence (Q9BYT3 whole entry, looked up): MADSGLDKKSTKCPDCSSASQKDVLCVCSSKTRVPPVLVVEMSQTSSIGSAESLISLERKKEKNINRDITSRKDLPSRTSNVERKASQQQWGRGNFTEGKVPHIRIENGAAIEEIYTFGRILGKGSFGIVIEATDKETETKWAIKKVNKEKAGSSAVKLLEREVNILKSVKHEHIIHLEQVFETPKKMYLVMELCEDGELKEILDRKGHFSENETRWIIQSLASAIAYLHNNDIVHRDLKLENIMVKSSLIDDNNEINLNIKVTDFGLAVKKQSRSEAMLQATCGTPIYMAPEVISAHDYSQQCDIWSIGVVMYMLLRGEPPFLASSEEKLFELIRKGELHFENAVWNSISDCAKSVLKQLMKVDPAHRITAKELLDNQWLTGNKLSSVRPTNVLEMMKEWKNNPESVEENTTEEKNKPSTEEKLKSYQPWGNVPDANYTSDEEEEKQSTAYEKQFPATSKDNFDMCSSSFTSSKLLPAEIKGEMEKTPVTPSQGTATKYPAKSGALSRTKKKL
GSK3beta inhib = human GSK3beta kinase inhibitors, primary screen, biochemical, cell-free homogeneous, HTS; Glycogen synthase kinase-3 beta (Homo sapiens), P49841; GST-GSK3beta kinase, ADP-Glo luminescence, 60 min; stronger effect = lower value; activity score (negative = inhibition), % at 10 µM; 300,000 tested, 0.038% active;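 active = more than half of replicate wells score below -50%, meaning over 50% inhibition versus plate controls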
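Test system: GST-tagged human GSK3beta kinase, cell-free; evaluation: activity score scaled between in-plate DMSO and GW8510 controls; measured by: ADP-Glo luminescence; incubation: 60 min reaction, RT; benchmarks: DMSO and 20 µM GW8510; reagent: peptide substrate plus 25 µM ATP (final); medium: Tris/MgCl2 kinase buffer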
A number is an active result; – = inactive; ? = inconclusive; · = no result shown.

SMILES | Efflux pump inh | PolyA inh | GSK3A inh | STK33 kinase inh | GSK3beta inhib
COCCCNc1nc(N)c([N+](=O)[O-])c(N2CCCCCC2)n1 | – | – | 54 | – | –
CCOC(=O)CSc1ccc2nnc(-c3ccncc3)n2n1 | – | – | 81 | – | –
COc1ccc(-c2c(-c3cc(OC)cc(OC)c3)n(C)c3ccc(-c4ccc5cc[nH]c5c4)cc23)cc1 | – | · | – | – | ·
COc1cc(C)c2c(c1C=O)Oc1c(c(C)c(O)c3c1C(O)OC3=O)OC2=O (stereo not drawn) | – | – | – | 44.4 | –
O=C(COc1ccccc1[N+](=O)[O-])N/N=C/c1ccc(O)cc1 | – | – | · | · | -51.0
N#CCO/N=C/C(=O)Nc1ccc(F)cc1F | – | – | – | – | –
N#Cc1c(Cl)nc(-c2ccncc2)nc1-c1ccccc1 | – | – | 75 | – | -62
O=C(Cc1ccccc1)Nc1ncccn1 | – | – | – | – | –
Cc1ccccc1NC(=O)CSc1ccc(-c2cccnc2)nn1 | – | – | – | – | –
O=C(Nc1nc2ccccc2[nH]1)c1ccc(Br)o1 | – | – | – | 60.1 | –
CCN1C(=O)CC(c2ccccc2)N(C2CCCC2)c2nc(Nc3ccc(C(=O)NC4CCN(C)CC4)cc3OC)ncc21 (stereo not drawn) | – | · | – | 47 | ·
N#C/C(=C(/O)c1ccco1)c1nc2ccccc2[nH]1 | – | – | – | 28.6 | –
Cc1ccc(C(=O)Nc2cccc(C(=O)O)c2)cc1S(=O)(=O)N1CCOCC1 | – | – | – | – | –
Nc1ncc([N+](=O)[O-])cc1Br | – | – | – | – | –
O=C(Nc1ncc([N+](=O)[O-])s1)C1CCN(S(=O)(=O)c2cnc[nH]2)CC1 | – | – | 51 | – | –
O=S(=O)(O)c1cccc(N=Nc2c(O)ccc3ccccc23)c1 | – | – | – | 60.4 | –
CC(=O)N1CCc2c(sc(NC(=O)CN3C(=O)c4ccccc4C3=O)c2C(N)=O)C1 | – | – | – | – | -52
CN1C(=O)C(CC(=O)Nc2ccc(F)cc2)N(CCCc2ccccc2)C1=S (stereo not drawn) | – | – | – | – | –
O=C(NC1CCCCCC1)C1CCN(S(=O)(=O)c2cnc[nH]2)CC1 | – | · | – | – | –
Cc1cccc(NC(=O)CNC(=O)c2ccc(-n3cncn3)c([N+](=O)[O-])c2)c1C | – | – | · | · | –
CC(C)[C@H](NC(=O)C1CCN(S(=O)(=O)c2ccc(F)cc2)CC1)C(=O)NCc1ccncc1 | – | – | – | – | –
Cc1ccc(C(=O)Nc2ccc(C(=O)O)cc2NC(=O)c2ccc(C)cc2)cc1 | – | – | – | – | ·
CCOc1ccc(C2C(C#N)=C(N)N(N(C)C)C3=C2C(=O)CC(C)(C)C3)cc1 (stereo not drawn) | – | – | – | – | –
O=C(Nc1ccccc1-c1ccccc1)c1ccc(Br)o1 | – | – | – | 36.4 | –
CC(=O)Oc1ccc(/C=C/c2nc3ccccc3c(=O)o2)cc1 | – | – | – | – | –
SMILES | Efflux pump inh | PolyA inh | GSK3A inh | STK33 kinase inh | GSK3beta inhib
COc1ccccc1N1CCN(C(=O)c2cc(-c3ccccc3)on2)CC1 | – | – | – | – | –
O=C(O)c1cc(Br)ccc1NS(=O)(=O)c1cccc2nsnc12 | – | – | – | – | –
CCOC(=O)N1CCN(S(=O)(=O)CCNC(=O)c2ccc(F)cc2)CC1 | – | – | – | – | –
O=C(NCc1ccccc1)c1cc(S(=O)(=O)N2CCCCC2)ccc1N1CCOCC1 | – | – | – | – | –
CCCCCCc1nc(C(N)=O)c2[nH]c(=O)n(-c3ccccc3F)c2n1 | – | – | – | – | –
COc1ccc(C(=O)NNC(=O)c2ccccn2)cc1 | – | – | – | 41 | –
Cc1[nH]nc2c1C(c1cccc(O)c1)C1=C(CC(C)(C)CC1=O)N2 (stereo not drawn) | – | – | 96.5 | – | -91.8
CC(Sc1ccc2nnc(-c3ccc(F)cc3)n2n1)C(=O)O (stereo not drawn) | – | – | 51 | – | –
CCOC(=O)CSc1ccc2nnc(-c3cccs3)n2n1 | – | – | 61 | – | -61
COc1cc2c(cc1OC)CN(C(=S)Nc1ccc(Cl)cc1)CC2 | – | – | – | – | –
CC1=CC(=O)c2c(O)ccc(O)c2C1=O | 1.0 | · | – | – | ·
Cc1cccc(NC(=O)CSc2nc3nc4c(cc3c(=O)n2-c2ccccc2)CCCC4)c1 | – | – | – | – | –
COc1ccc(OC)c(NC(=O)C2CCN(S(=O)(=O)c3cccs3)CC2)c1 | – | – | – | – | –
O=c1c2ccccc2sc2ccc(NCCCN3CCOCC3)cc12 | – | – | – | 57 | –
Cc1[nH]nc2c1C(c1ccc(F)cc1)C1=C(CC(C)(C)CC1=O)N2 (stereo not drawn) | – | – | – | · | -56.1
O=C(CSc1ccc2nnc(-c3cccs3)n2n1)N1CCCC1 | – | – | – | – | –
O=C(COC(=O)Cc1ccc(S(=O)(=O)N2CCOCC2)s1)Nc1ccc2c(c1)OCO2 | – | 106 | – | – | –
Cc1cccc(CSc2ccc3nnc(-c4cccs4)n3n2)c1 | – | – | · | – | –
CCSc1ccc2nnc(-c3cccs3)n2n1 | – | – | – | – | -53
COC(=O)/C(=N/Nc1ccccc1C)Sc1nnc(C(O)c2ccccc2)n1-c1ccccc1 (stereo not drawn) | – | ? | – | – | –
COc1ccc(C(=O)O/N=C(\N)c2ccccn2)cc1 | – | – | 51 | 37 | –
COc1ccc(C2Nc3ccc4ccccc4c3-c3c2c(=O)oc2ccccc32)cc1 (stereo not drawn) | 1.7 | – | – | – | –
Nc1ncc(-c2ccccc2)c(-c2ccc(O)cc2O)n1 | – | – | 60 | – | –
COCCCNc1nc(N)c([N+](=O)[O-])c(NC2CCCCC2)n1 | – | – | 60 | – | –
O/N=C/Cc1[nH]c2ccccc2c1-c1ccccc1 | – | – | – | – | –
SMILES | Efflux pump inh | PolyA inh | GSK3A inh | STK33 kinase inh | GSK3beta inhib
O=C(COc1ccccc1[N+](=O)[O-])N/N=C/c1ccncc1 | – | – | – | – | –
CC(=O)N1c2ccc(S(=O)(=O)N3CCCCC3)cc2CC1C(=O)Nc1ccccc1C(F)(F)F (stereo not drawn) | – | – | – | – | –
Oc1ccc(/C=N/n2c(-c3ccccc3)n[nH]c2=S)cc1 | – | – | – | 34 | –
CCSc1ccc2nnc(-c3ccc(F)cc3)n2n1 | – | – | 82 | – | -76
C#CCOCCOCCOCCNc1nc(N2CCN(C(=O)CCCCCCCCCCNC(=O)[C@H](CCCN=C(N)N)n3cc(C[C@@H](C)CC)nn3)CC2)nc(N2CCN(C(=O)CCCCCCCCCCNC(=O)[C@@H]([C@H](C)CC)n3cc(CCCCCN)nn3)CC2)n1 | 4.8 | · | – | 27 | ·
Cc1onc(-c2c(F)cccc2Cl)c1C(=O)NC(=S)NC1CCSC1=O (stereo not drawn) | – | – | – | – | –
